Reference: ChEMBL document CHEMBL3784931, “Synthesis and evaluation of novel angiotensin II receptor 1 antagonists as anti-hypertension drugs” (Bioorg Med Chem, 2016)

Biological target: T1, Type-1 angiotensin II receptor A (Rattus norvegicus, UniProt P25095)
T1 sequence (P25095 whole entry): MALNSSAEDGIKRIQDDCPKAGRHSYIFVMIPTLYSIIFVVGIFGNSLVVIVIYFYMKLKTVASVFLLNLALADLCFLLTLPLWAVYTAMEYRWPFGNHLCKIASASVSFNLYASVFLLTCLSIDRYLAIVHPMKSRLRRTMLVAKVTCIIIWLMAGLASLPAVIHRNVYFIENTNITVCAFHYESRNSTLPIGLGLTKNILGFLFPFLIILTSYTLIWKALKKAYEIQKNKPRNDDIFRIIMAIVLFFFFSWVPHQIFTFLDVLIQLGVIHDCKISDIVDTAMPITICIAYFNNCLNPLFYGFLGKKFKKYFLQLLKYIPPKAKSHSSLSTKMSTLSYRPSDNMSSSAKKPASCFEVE
Experiment: Displacement of [125I]-Ang II from Angiotensin 2 type-1A receptor in rat vascular smooth muscle cells after 150 mins by gamma counting method
Procedure, shortened: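 Rat vascular smooth muscle cells (passages 3–6) were seeded at 10⁶ cells/well and grown at 37 °C in 5% CO₂. Nonspecific binding was taken with 1 µM Ang II. Cells were washed three times, lysed 10 min in 0.1 M NaOH, and bound radioactivity was gamma counted.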

**Q.** For `CCCCc1nc(Cl)c(CO)n1Cc1ccc(-c2ccccc2-c2noc(=O)[nH]2)cc1`, which IC50 is on record?
**A.** 5.94 nM

**Q.** And the Ki?
**A.** 4.3 nM
